ChEMBL document CHEMBL1154878, “Discovery of benzhydrylpiperazine derivatives as CB1 receptor inverse agonists via privileged structure-based approach” (Eur J Med Chem, 2010)
Activity calls are given as the source filed them. The calls are words filed in the database; no cut-off is given here.

Columns and labels:
Cannabinoid receptor 2 = Cannabinoid receptor 2 (Homo sapiens, UniProt P34972); assay: Displacement of [3H]CP-55940 from human recombinant cannabinoid CB2 receptor expressed in CHO cells after 3 hrs by liquid scintillation counting; assay type: cell-based
Sequence of Cannabinoid receptor 2 (P34972 whole entry): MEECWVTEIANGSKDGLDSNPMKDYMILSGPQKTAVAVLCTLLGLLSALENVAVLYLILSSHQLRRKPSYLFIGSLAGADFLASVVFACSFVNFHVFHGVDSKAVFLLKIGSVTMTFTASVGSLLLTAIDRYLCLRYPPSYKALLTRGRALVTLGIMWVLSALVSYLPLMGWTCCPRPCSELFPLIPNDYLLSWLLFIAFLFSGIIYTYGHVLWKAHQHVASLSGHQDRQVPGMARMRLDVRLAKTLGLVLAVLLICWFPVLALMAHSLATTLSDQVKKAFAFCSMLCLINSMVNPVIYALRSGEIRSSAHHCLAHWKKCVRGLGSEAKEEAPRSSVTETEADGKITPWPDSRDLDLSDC

Cannabinoid receptor 1 [1] = target: T1, Cannabinoid receptor 1 (Homo sapiens, UniProt P21554); assay type: functional, cell-based, CHO
T1 sequence (P21554 whole entry): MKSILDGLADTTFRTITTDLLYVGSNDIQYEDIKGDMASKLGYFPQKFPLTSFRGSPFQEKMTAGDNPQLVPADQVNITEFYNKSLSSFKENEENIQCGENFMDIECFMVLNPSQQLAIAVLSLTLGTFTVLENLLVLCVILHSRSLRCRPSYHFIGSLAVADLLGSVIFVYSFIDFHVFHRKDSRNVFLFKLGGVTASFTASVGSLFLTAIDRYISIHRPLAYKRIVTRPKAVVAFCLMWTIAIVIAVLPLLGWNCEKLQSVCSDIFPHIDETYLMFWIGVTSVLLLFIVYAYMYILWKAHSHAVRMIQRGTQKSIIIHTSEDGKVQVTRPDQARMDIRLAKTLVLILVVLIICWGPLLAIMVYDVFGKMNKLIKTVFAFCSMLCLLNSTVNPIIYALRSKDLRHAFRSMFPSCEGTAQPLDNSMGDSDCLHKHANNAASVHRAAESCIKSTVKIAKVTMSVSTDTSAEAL

Cannabinoid receptor 1 [2] = target: T1, Cannabinoid receptor 1; assay: biochemical; assay type: cell-based, CHO
Rattus norvegicus [3] = assay: Antiobesity activity in diet-induced obese Sprague-Dawley rat assessed as body weight progression at 10 mg/kg, po SID up to 12 days; assay type: functional, organism-based; parameters: dose 10 mg/kg
Summary of the method: (§1)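 Male DIO rats (HFD from weaning, 60% kcal fat; used at 12-16 weeks, conditioned to water gavage 5 days), individually caged, n = 11-12/group. Oral gavage 10 mg/kg daily for 12 days, 1 h before dark cycle, in 0.5% carboxymethyl cellulose/water (2 mL/kg) vs vehicle. Food intake and body weight recorded daily; Student's t-test.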

Cannabinoid receptor 1 [4] = target: T1, Cannabinoid receptor 1; assay: Inverse agonist activity at human cannabinoid CB1 receptor expressed in CHO cells assessed as inhibition of forskolin-stimulated cAMP accumulation after 60 mins; assay type: functional, cell-based
[5] = Plasma half life in Sprague-Dawley rat at 10 mg/kg, po; assay type: ADME, organism-based; parameters: dose 10 mg/kg, route oral
Summary of the method: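 Male Sprague–Dawley rats fasted overnight, single oral dose 10 mg/kg. Blood collected at various time points into lithium heparin, plasma stored at -20 °C, extracted by protein precipitation and quantified by LC/MS/MS; n = 5 rats/group.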

Rattus norvegicus [6] = assay: Antiobesity activity in diet-induced obese Sprague-Dawley rat assessed as reduction in food intake at 10 mg/kg, po after 3 hrs; assay type: functional; parameters: scale not given: the % may be the effect or the level left
Summary of the method: (§2)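 Male DIO Sprague-Dawley rats (HFD from weaning), randomized n = 14/group, individually caged. Single oral dose 10 mg/kg in 0.5% carboxymethyl cellulose (2 mL/kg) 1 h before dark onset. Preweighed pelleted food reweighed at 3 h and overnight (18 h) postdose for cumulative intake vs vehicle.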

Rattus norvegicus [7] = assay: Antiobesity activity in diet-induced obese Sprague-Dawley rat assessed as reduction in final body weight gain at 10 mg/kg, po SID after 12 days; assay type: functional, organism-based; parameters: dose 10 mg/kg; summary of the method: as §1
Rattus norvegicus [8] = assay: Antiobesity activity in diet-induced obese Sprague-Dawley rat assessed as reduction in food intake at 10 mg/kg, po after 18 hrs; assay type: functional; parameters: scale not given: the % may be the effect or the level left; summary of the method: as §2

Row | Ki (Cannabinoid receptor 2) [nM] | IC50 (Cannabinoid receptor 1 [1]) [nM] | Ki (Cannabinoid receptor 1 [2]) [nM] | SMILES | further results
1 | 918 | – | – | CCCCNC(=O)N1CCN(C(c2ccccc2)c2ccc(Cl)cc2Cl)CC1 (centres undefined) | –
2 | 618 | > 10000 | 111 | O=C(N1CCOCC1)N1CCN(C(c2ccccc2)c2ccc(Cl)cc2Cl)CC1 (centres undefined) | –
3 | 432 | 9.2 | 1.6 | O=C(NC1CCCCC1)N1CCN(C(c2ccccc2)c2ccc(Cl)cc2Cl)CC1 (centres undefined) | –
4 | 1040 | 4.7 | 1.2 | O=C(NN1CCCCC1)N1CCN(C(c2ccccc2)c2ccc(Cl)cc2Cl)CC1 (centres undefined) | –
5 | 1300 | 68 | 8.1 | O=C(NC1CCCCC1)N1CCN(C(c2ccccc2)c2ccc(F)cc2Cl)CC1 (centres undefined) | –
6 | 2930 | 9.3 | 5.8 | O=C(C1CCCCC1)N1CCN(C(c2ccccc2)c2ccc(Cl)cc2Cl)CC1 (centres undefined) | –
7 | 831 | 55 | 2.2 | O=C(NC1CCCCC1)N1CCN(C(c2ccccc2)c2c(Cl)cccc2Cl)CC1 (centres undefined) | –
8 | 26 | 19 | 0.23 | O=C(NC1CCCCC1)N1CCN(C(c2ccc(Cl)cc2)c2ccc(Cl)cc2Cl)CC1 (centres undefined) | –
9 | 987 | > 10000 | 56 | O=C(N1CCCCC1)N1CCN(C(c2ccccc2)c2ccc(Cl)cc2Cl)CC1 (centres undefined) | –
10 | 1870 | – | 106 | S=C(NC1CCCCC1)N1CCN(C(c2ccccc2)c2ccccc2)CC1 | –
11 | 2410 | – | 52 | O=C(NC1CCCCC1)N1CCN(C(c2ccccc2)c2ccccc2)CC1 | –
12 | 317 | 15 | 3 | Cc1ccc(C(c2ccc(Cl)cc2Cl)N2CCN(C(=O)NN3CCCCC3)CC2)cc1 (centres undefined) | –
13 | 2120 | > 10000 | 291 | O=C(C1CCC1)N1CCN(C(c2ccccc2)c2ccc(Cl)cc2Cl)CC1 (centres undefined) | –

Continued, compound first:

Row | SMILES | Ki (Cannabinoid receptor 2) [nM] | IC50 (Cannabinoid receptor 1 [1]) [nM] | Ki (Cannabinoid receptor 1 [2]) [nM] | further results
14 | O=C(NC1CCCCC1)N1CCN(C(c2ccccc2)c2cc(Cl)ccc2Cl)CC1 (centres undefined) | 899 | 43 | 5.9 | –
15 | CCCCNC(=O)N1CCN(C(c2ccccc2)c2ccccc2)CC1 | 2830 | – | 239 | –
16 | O=C(NC1CCCCC1)N1CCN(C(c2ccccc2)c2ccc(Cl)c(Cl)c2)CC1 (centres undefined) | 356 | 462 | 60 | –
17 | O=C(N1CCN(C(c2ccccc2)c2ccc(Cl)cc2Cl)CC1)C12CC3CC(CC(C3)C1)C2 (centres undefined) | 25 | 288 | 5.9 | –
18 | O=C(NC1CCCCC1)N1CCN(C(c2ccccc2)c2ccc(Cl)cc2F)CC1 (centres undefined) | 526 | 124 | 3.1 | –
19 | O=C(C1CCCCC1)N1CCN(C(c2ccccc2)c2ccccc2)CC1 | 3050 | – | 164 | –
20 | O=C(NC1CCCCC1)N1CCN(C(c2ccc(C(F)(F)F)cc2)c2ccc(Cl)cc2Cl)CC1 (centres undefined) | 274 | 57 | 1.2 | –
21 | Cc1ccc(C(c2ccc(Cl)cc2Cl)N2CCN(C(=O)NC3CCCCC3)CC2)cc1 (centres undefined) | 329 | 2.7 | 0.15 | Activity (Rattus norvegicus [3]): Active; EC50 (Cannabinoid receptor 1 [4]): 0.87 nM; half-life [5]: 2.4 h; Activity (Rattus norvegicus [6]): 39%; Activity (Rattus norvegicus [7]): Active; Activity (Rattus norvegicus [8]): 22%
22 | O=C(C1CCCC1)N1CCN(C(c2ccccc2)c2ccc(Cl)cc2Cl)CC1 (centres undefined) | 4880 | 403 | 732 | –
23 | O=C(NC1CCCCC1)N1CCN(C(c2ccc(F)cc2)c2ccc(Cl)cc2Cl)CC1 (centres undefined) | 159 | 8.1 | 2.5 | –
24 | COc1ccc(C(c2ccc(Cl)cc2Cl)N2CCN(C(=O)NC3CCCCC3)CC2)cc1 (centres undefined) | 290 | 82 | 2.6 | –
25 | O=C(NC1CCCCC1)N1CCN(C(c2cccc(Cl)c2)c2ccc(Cl)cc2Cl)CC1 (centres undefined) | 407 | 161 | 2.3 | –
26 | O=C(NC1CCCCC1)N1CCN(C(c2ccc(Oc3ccccc3)cc2)c2ccc(Cl)cc2Cl)CC1 (centres undefined) | 52 | 34 | 1.1 | –
27 | S=C(NC1CCCCC1)N1CCN(C(c2ccccc2)c2ccc(Cl)cc2Cl)CC1 (centres undefined) | 673 | 18 | 0.2 | –
28 | O=C(NC1CCCCC1)N1CCN(C(c2ccccc2)c2ccc(Br)cc2F)CC1 (centres undefined) | 322 | 87 | 1.8 | –
